Bioassay records from PubChem.
DENV2 CPE rescue = inhibitors of DENV2 cytopathic effect, primary screen, cell-based, plate reader, single concentration | DENV2-infected cells, cytopathic effect rescue | CPE inhibition, % at 9.99 µM | 350,000 tested, 1.7% active; in the data active means CPE inhibition above about 20%, passing the limit was not always enough; inconclusive means no clear call, values can overlap the other calls; tested in BHK-21 cells;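 further: 0% = median of neutral control wells and 100% = median of positive control wells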
SIRT5 block = SIRT5 desuccinylase inhibitors, primary screen, biochemical, fluorescence imaging, single point, set 5. NAD-dependent protein deacylase sirtuin-5, mitochondrial (Homo sapiens), Q9NXA8. Purified SirT5, succinyl-peptide AMC, trypsin-coupled fluorescence. inhibition, % at 15 µM. 330,000 tested, 1.1% active; in the data active means inhibition above about 15%; inconclusive means no clear call, values can overlap the other calls
E-selectin induc = E-selectin induction in HUVECs, primary screen, imaging, HUVEC, immunofluorescence imaging, single point; P16581; normalized: neutral wells 0, TNF-alpha wells 100; activation, % at 7.58 µM; 260,000 tested, 0.37% active; AID 686992, 2013;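 active means mean E-selectin-positive cell signal at least 10% of the positive control, reached in at least 60% of replicates, without over 20% cell loss; inconclusive means no rule given, readout overlaps actives, possibly toxicity-flagged; inactive means the rest, including those meeting only one limit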
Target sequence (P16581 whole entry, looked up): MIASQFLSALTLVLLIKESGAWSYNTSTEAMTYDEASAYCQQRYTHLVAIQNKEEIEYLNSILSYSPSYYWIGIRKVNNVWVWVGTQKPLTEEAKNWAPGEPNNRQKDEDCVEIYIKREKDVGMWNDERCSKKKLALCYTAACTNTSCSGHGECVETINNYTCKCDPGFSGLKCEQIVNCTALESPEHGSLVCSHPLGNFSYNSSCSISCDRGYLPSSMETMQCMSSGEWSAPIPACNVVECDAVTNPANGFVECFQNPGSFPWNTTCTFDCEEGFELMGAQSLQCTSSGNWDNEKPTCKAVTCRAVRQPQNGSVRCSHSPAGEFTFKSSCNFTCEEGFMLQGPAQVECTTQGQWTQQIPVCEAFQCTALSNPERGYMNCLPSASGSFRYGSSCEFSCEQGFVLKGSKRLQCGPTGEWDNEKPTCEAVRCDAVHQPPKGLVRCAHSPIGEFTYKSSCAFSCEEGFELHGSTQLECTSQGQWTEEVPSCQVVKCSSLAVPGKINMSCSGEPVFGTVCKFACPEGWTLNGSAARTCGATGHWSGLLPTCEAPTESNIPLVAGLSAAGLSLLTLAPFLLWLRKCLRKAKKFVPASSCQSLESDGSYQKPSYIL
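System: HUVEC / Compound: single concentration / Signal: immunofluorescence imaging / Read-out: percent E-selectin-positive cells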
* hit, by the source's call; u = inconclusive; x = no result shown. This is a sample that favours compounds with a hit; in the whole collection about 2.8% have one here.

SMILES | DENV2 CPE rescue | SIRT5 block | E-selectin induc
C[C@H]1CN([C@@H](C)CO)C(=O)c2cccc(NS(=O)(=O)c3ccc(F)cc3)c2O[C@H]1CN(C)S(=O)(=O)c1cccs1 | 1 | 14 | 235*
COc1ccc2c3c([nH]c2c1)[C@@H](CO)N(Cc1cc(F)ccc1F)CC31CN(C(=O)CN(C)C)C1 | 18 | 0 | 0
N#Cc1ccc(C(=O)Nc2cc(C3CC3)nn2-c2ccccc2)cc1 | 22* | -4 | 0
O=C(CCCN1C(=O)/C(=C\c2ccco2)SC1=S)Nc1ccc(O)cc1C(=O)O | 3 | 40* | x
O=C(C[C@H]1CC[C@@H]2[C@H](COC[C@@H](O)CN2S(=O)(=O)c2cccc(Cl)c2)O1)NC1CCC1 | -25 | -4 | 0
CC(C)(C)OC(=O)C[C@@H]1C/C=C\C[C@@H](CC(=O)N[C@@H](CO)Cc2ccccc2)C(=O)NC[C@@H](c2ccccc2)OC1=O | 11 | x | 26
CCOC(=O)C1(CC2CC2)CCN(Cc2cn[nH]c2-c2ccccc2)CC1 | -2 | -5 | x
Cc1ccc(S(=O)(=O)N2C3CCCCC3O[C@H]2CC(=O)c2cccs2)cc1 (some centres undefined) | 48* | -1 | 0
C[C@@H]1CN([C@@H](C)CO)C(=O)c2cc(NC(=O)CCC(F)(F)F)ccc2O[C@@H]1CN(C)C(=O)Nc1cccc2ccccc12 | 17 | 4 | -6
COc1ccc2c3c([nH]c2c1)[C@H](CO)N(C(=O)CC1CC1)CC31CN(C(=O)CC2CC2)C1 | u | x | 0
CC(=O)N(C)C[C@@H]1[C@@H](c2ccc(C3=CCCCC3)cc2)[C@@H](CO)N1CC1CC1 | 20 | 3 | 0
COc1ccc2c3c([nH]c2c1)[C@H](CO)N(Cc1ccccc1)CC31CN(S(=O)(=O)c2ccc(C)cc2)C1 | 36* | 8 | 1
C[C@H](CO)N1C[C@H](C)[C@H](CN(C)Cc2ccc(C(F)(F)F)cc2)Oc2c(NC(=O)c3nc4ccccc4s3)cccc2C1=O | -2 | 28* | -3
CCC(=O)N1CCC2(CC1)CN(Cc1ccc3c(c1)OCO3)[C@@H](CO)c1c2c2ccc(OC)cc2n1C | -4 | x | 0
COC(=O)C(=O)C1CCc2c(Cl)cc(OC)c(OC)c2C1=O (centres undefined) | 65* | 0 | x
CCN(C)C1CN(Cc2cn(Cc3ccc(C)cc3)nn2)S(=O)(=O)C1 (centres undefined) | -7 | -4 | 0
CCCNC(=O)N1[C@H](CO)[C@H](c2ccccc2)C12CN(C(=O)CC1CC1)C2 | -6 | 7 | 0
COc1cccc(S(=O)(=O)Nc2ccc3c(c2)[C@H]2C[C@@H](CC(=O)NCC(F)(F)F)O[C@@H](CO)[C@H]2O3)c1 | 12 | -10 | 1
CC1CCCC(NC(=O)COC(=O)Cc2ccc(Br)cc2)C1C (centres undefined) | 7 | -3 | x
COc1ccccc1C(=O)N1C[C@@H]2[C@H](c3ccccc31)[C@H](CO)N2C(=O)C1CCCC1 | 22* | 0 | 1
O=C(C[C@@H]1C[C@@H]2c3cc(NS(=O)(=O)c4ccc(F)cc4)ccc3O[C@@H]2[C@@H](CO)O1)NCCc1ccccc1 | -2 | 3 | -1
O=C(N[C@@H]1CC[C@H](CC(=O)N2CCOCC2)O[C@H]1CO)c1cccc(F)c1 | -1 | -3 | 1
C[C@H]1CN([C@@H](C)CO)S(=O)(=O)c2ccc(/C=C/c3ccccc3)cc2O[C@H]1CN(C)C | -2 | 12 | 0
COc1ccc(S(=O)(=O)Nc2ccc3c(c2)C(=O)N([C@@H](C)CO)C[C@@H](C)[C@H](CN(C)C(=O)CCCN(C)C)OCCCC[C@@H](C)O3)cc1 | 31* | -2 | 0
C/C(=N\Nc1ccc(C(=O)O)cc1)c1ccc(-n2ccnc2)cc1 | -6 | x | -2
SMILES | DENV2 CPE rescue | SIRT5 block | E-selectin induc
CCc1cnc(N2[C@@H](C#N)[C@H](c3ccc(C#CCC4CCCC4)cc3)[C@@H]2CO)s1 | -13 | -2 | 0
COc1ccc([Si](C)(C)[C@H]2[C@H](CCn3cc([C@H](O)c4ccccc4)nn3)O[C@@]3(C(=O)N(Cc4cccc(N5CCOC5=O)c4)c4ccccc43)[C@@H]2C)cc1 | 7 | 23* | x
COc1ccc2c3c(n(C)c2c1)[C@H](CO)N(C(=O)CC1CC1)CC31CCN(C(=O)C2CCCC2)CC1 | 0 | -1 | 0
O=[N+]([O-])c1ccc2c(c1)CO[C@@]21O[C@H](CCO)C[C@H](O)[C@H]1O | 7 | 2 | 65*
Cc1cc(OCc2cc(C(=O)N(C)Cc3ccccn3)no2)cc(C)c1Cl | 19 | -3 | x
CCCC(=O)N1CCN(c2nc3c(OC)ccc(Cl)c3s2)CC1 | -5 | 2 | x
O=C(C[C@@H]1C=C[C@H](NS(=O)(=O)c2ccccc2)[C@@H](CO)O1)N1CCC(Cc2ccccc2)CC1 | u | 2 | -1
CO[C@@H]1CN(C)C(=O)c2ccc(NC(=O)Cc3ccccc3)cc2OC[C@@H](C)N(C(=O)c2ccccc2F)C[C@@H]1C | 1 | 2 | 0
C[C@H](CO)N1C[C@H](C)[C@@H](CN(C)C(=O)CCCN(C)C)OCCCC[C@H](C)Oc2ccc(NC(=O)CCCN(C)C)cc2C1=O | 85* | 6 | x
COc1cccc2sc(NC(=O)c3ccc(S(=O)(=O)N4CCOCC4)cc3)nc12 | -6 | 15* | x
COc1ccc(NC(=O)N(C)C[C@@H]2Oc3ccc(NS(=O)(=O)c4c(C)noc4C)cc3C(=O)N([C@H](C)CO)C[C@@H]2C)cc1 | 90* | 0 | -2
CO[C@H]1CN(C)C(=O)c2cc(NC(=O)c3cnccn3)ccc2OC[C@H](C)N(CC2CC2)C[C@H]1C | 5 | 1 | 0
C[C@@H]1CN([C@@H](C)CO)C(=O)c2cc(-c3ccc(F)cc3)cnc2O[C@H]1CN(C)C(=O)Cc1ccccc1 | -4 | 3 | 0
CCOc1ccc(NC(=O)CC2C(=O)N(c3ccc(OC)cc3)C(=O)N2CCc2cccs2)cc1 (centres undefined) | 96* | x | x
Cc1ccc(S(=O)(=O)Nc2ccc3c(c2)C(=O)N([C@H](C)CO)C[C@H](C)[C@H](CN(C)S(=O)(=O)c2ccc(Cl)cc2)OCCCC[C@H](C)O3)cc1 | -15 | x | 1
CCC(=O)Nc1ccc2c(c1)C(=O)N(C)[C@@H]1CC[C@H](CC(=O)N[C@H](C)c3ccccc3)O[C@@H]1CO2 | u | 15* | 0
O=C(c1cnccn1)N1CC(=O)N2[C@@H](CO)[C@@H](c3ccc(C#CC4CCCCC4)cc3)[C@@H]2C1 | 0 | 2 | 0
Cc1cc(OCc2cc(C(=O)NC(C)c3cnn(C)c3)no2)cc(C)c1Cl (centres undefined) | 11 | x | 0
CC(C)CC#Cc1ccc([C@H]2[C@@H](CO)N3CCCCN(C(=O)c4ccc5c(c4)OCO5)C[C@H]23)cc1 | -7 | 0 | 0
CC(Oc1ccc2ccc(=O)oc2c1)C(=O)NC(Cc1c[nH]c2ccc(O)cc12)C(=O)O (centres undefined) | 102* | 10 | x
CO[C@@H](CN(C)C(=O)c1ccccc1F)[C@@H](C)CN([C@@H](C)CO)S(=O)(=O)c1ccc(Cl)cc1 | -2 | -2 | 0
CNC[C@@H]1Oc2c(NC(=O)Nc3ccc(F)cc3)cccc2C(=O)N([C@H](C)CO)C[C@H]1C | -3 | -2 | 131*
O=C(C1CC1)N1CC(=O)N2[C@H](CO)[C@@H](c3ccc(C#Cc4cccc(F)c4)cc3)[C@H]2C1 | -2 | -3 | 0
C[C@@H]1CN([C@H](C)CO)C(=O)c2cc(NC(=O)CCC(F)(F)F)ccc2O[C@@H]1CN(C)S(=O)(=O)c1ccc(Cl)cc1 | -11 | -4 | 1
